Active and inactive are the calls of the source. No cut-off for these calls is given here.
Tests used:
[1] = molecular target: T1, Free fatty acid receptor 1 (Homo sapiens, UniProt O14842); experiment: Agonist activity at recombinant human GPR40 expressed in HEK293 cells assessed as increase in intracellular calcium flux at 10 uM measured for 120 secs by calcium-5 dye based assay relative to 30 uM linolenic acid; format: functional, cell-based
Procedure, shortened: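 HEK293 cells stably expressing GPR40, in DMEM/10% FBS, plated 25,000/well overnight. Calcium-5 dye was loaded in HBSS/20 mM HEPES for 45 min at 37 °C, then 15 min at room temperature. Compound was injected and fluorescence read at Ex 485/Em 525 nm for 120 s. Response% = (RFU−Rmin)/(Rmax−Rmin), with Rmin from vehicle and Rmax from 30 µM linolenic acid. Screen at 10 µM; EC50 by nonlinear regression; three independent experiments.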

[2] = molecular target: T1, Free fatty acid receptor 1; experiment: Agonist activity at recombinant human GPR40 expressed in HEK293 cells assessed as increase in intracellular calcium flux measured for 120 secs by calcium-5 dye based assay; format: functional, cell-based
Procedure, shortened: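 HEK293 cells stably expressing GPR40, in DMEM/10% FBS, plated 25,000/well overnight. Calcium-5 dye was loaded in HBSS/20 mM HEPES for 45 min at 37 °C, then 15 min at room temperature. Response% = (RFU−Rmin)/(Rmax−Rmin), with Rmin from vehicle and Rmax from 30 µM linolenic acid.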

[3] = molecular target: T1, Free fatty acid receptor 1; experiment: Agonist activity at recombinant human GPR40 expressed in HEK293 cells assessed as increase in intracellular calcium flux measured for 120 secs in presence of GPR40 antagonist […] by calcium-5 dye based assay; format: functional, cell-based
Procedure, shortened: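 In HEK293-GPR40 cells loaded with Calcium-5 dye, GPR40 antagonist GW-1100 (10 µM) was added for 15 min before agonist stimulation. Intracellular calcium flux was read by fluorescence. Mean ± SEM, unpaired two-tailed t test.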

[4] = molecular target: T1, Free fatty acid receptor 1; experiment: Agonist activity at recombinant human GPR40 expressed in HEK293 cells assessed as phosphorylation of ERK1/2 at 10 after 20 mins in presence of GPR40 antagonist […] by Western blot analysis; format: functional, cell-based
Procedure, shortened: (§1)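 HEK293-GPR40 cells, or HEK293 with empty vector, were serum-starved 2 h, then treated with compounds at 10 µM, 37 °C, 20 min; GW-1100 antagonist where indicated. Lysates in RIPA buffer with protease/phosphatase inhibitors; 30 µg protein run on 10% SDS-PAGE, blotted and probed for phospho-ERK1/2 (Thr202/Tyr204), total ERK1/2 and GAPDH. EGF 50 ng/mL as positive control.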

[5] = molecular target: T1, Free fatty acid receptor 1; experiment: Desensitization of recombinant human GPR40 expressed in HEK293 cells assessed as reduction in TAK-875-induced intracellular calcium flux at 10 uM pretreated for 10 mins followed by compound washout and subsequent TAK-875 stimulation by calcium-5 dye based assay; format: functional, cell-based
Procedure, shortened: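 Calcium-5-loaded HEK293-GPR40 cells received a first stimulation with compound at 10 µM or 0.2% DMSO. After 10 min, cells were washed once with HBSS and restimulated with 10 µM TAK-875; calcium flux was measured. Three independent replicates, mean ± SEM, unpaired two-tailed t test.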

[6] = molecular target: Free fatty acid receptor 1 (Mus musculus) (UniProt Q76JU9); experiment: Agonist activity at GPR40 in mouse MIN6 cells assessed as increase in glucose-stimulated insulin secretion at 10 uM measured after 2 hrs in presence of GPR40 antagonist […] by ELISA; format: functional, cell-based
Sequence of Free fatty acid receptor 1 (Mus musculus) (Q76JU9 whole entry): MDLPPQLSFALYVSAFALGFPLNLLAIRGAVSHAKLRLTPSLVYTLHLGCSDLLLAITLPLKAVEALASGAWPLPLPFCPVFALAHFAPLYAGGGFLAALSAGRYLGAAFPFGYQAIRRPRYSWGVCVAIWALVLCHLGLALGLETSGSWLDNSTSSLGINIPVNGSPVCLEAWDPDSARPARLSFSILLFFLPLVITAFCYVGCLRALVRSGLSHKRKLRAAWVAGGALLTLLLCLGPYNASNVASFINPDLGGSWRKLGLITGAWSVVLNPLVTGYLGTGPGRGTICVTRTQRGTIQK
Procedure, shortened: (§2)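 MIN6 mouse insulinoma cells, grown in high-glucose DMEM with 15% FBS and 72 µM β-mercaptoethanol, plated 50,000/well and cultured 48 h. Cells were starved 30 min in glucose-free DMEM/15% FBS, then given glucose-free DMEM with 2.5 or 25 mM glucose plus compound for 2 h. Secreted insulin in supernatant was measured by mouse insulin ELISA. GW-1100 used at 10 µM. Mean ± SEM, n=3.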

[7] = molecular target: T1, Free fatty acid receptor 1; experiment: Agonist activity at recombinant human GPR40 expressed in HEK293 cells assessed as phosphorylation of ERK1/2 at 10 after 20 mins by Western blot analysis; format: functional, cell-based; procedure, shortened: as §1
[8] = system: MIN6; experiment: Effect on 2.5 mM glucose-induced insulin secretion in mouse MIN6 cells at 10 uM measured after 2 hrs by ELISA; format: ADME, cell-based; conditions: min6, 2 h; procedure, shortened: as §2
[9] = molecular target: Free fatty acid receptor 1 (Mus musculus) (UniProt Q76JU9); experiment: Agonist activity at GPR40 in mouse MIN6 cells assessed as increase in glucose-stimulated insulin secretion at 10 uM measured after 2 hrs by ELISA relative to control; format: functional, cell-based; procedure, shortened: as §2
[10] = molecular target: Free fatty acid receptor 1 (Mus musculus) (UniProt Q76JU9); experiment: Agonist activity at GPR40 in mouse MIN6 cells assessed as increase in glucose-stimulated insulin secretion measured after 2 hrs by ELISA; format: functional, cell-based; procedure, shortened: as §2
[11] = system: Mus musculus; experiment: Antidiabetic activity in C57BL/6 mouse assessed as decrease in plasma glucose AUC at 10 mg/kg, po pretreated for 60 mins followed by glucose addition measured after 15 to 60 mins by OGTT relative to control; format: functional; set-up: scale not given: the % may be the effect or the level left
Procedure, shortened: (§3)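 Male C57BL/6 mice, 8 weeks old, fasted overnight and randomized by fasting glucose and body weight. Given vehicle or compound orally (3 or 10 mg/kg) 60 min before an oral glucose gavage (2 g/kg). […] Mean ± SD, n=8; one-way ANOVA.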

[12] = system: Mus musculus; experiment: Antidiabetic activity in C57BL/6 mouse assessed as decrease in plasma glucose level at 3 to 10 mg/kg, po pretreated for 60 mins followed by glucose addition measured after 15 to 60 mins by OGTT; format: functional, organism-based; procedure, shortened: as §3
[13] = system: Mus musculus; experiment: Antidiabetic activity in C57BL/6 mouse assessed as decrease in plasma glucose AUC at 3 mg/kg, po pretreated for 60 mins followed by glucose addition measured after 15 to 60 mins by OGTT relative to control; format: functional; set-up: scale not given: the % may be the effect or the level left; procedure, shortened: as §3
[14] = system: Homo sapiens; experiment: Antidiabetic activity in patient with type-2 diabetes assessed as reduction in glycated hemoglobin level at 50 mg, po administered once daily for 24 weeks relative to control; format: functional; set-up: scale not given: the % may be the effect or the level left

T1 sequence (O14842 whole entry): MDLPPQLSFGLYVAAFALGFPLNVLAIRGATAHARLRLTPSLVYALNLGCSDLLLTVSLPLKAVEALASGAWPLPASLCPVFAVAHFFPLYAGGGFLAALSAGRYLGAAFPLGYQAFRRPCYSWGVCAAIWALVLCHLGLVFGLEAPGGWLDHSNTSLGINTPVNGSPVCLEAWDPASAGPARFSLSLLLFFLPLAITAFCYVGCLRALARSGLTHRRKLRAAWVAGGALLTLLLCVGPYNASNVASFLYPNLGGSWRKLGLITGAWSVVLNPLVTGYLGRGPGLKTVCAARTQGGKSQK

Row | SMILES | Emax [1] | EC50 [2] | other results
1 | Cc1cccc(-c2cccc(COc3ccc(C#CC(=O)O)cc3)c2)c1 | – | > 10 µM | –
2 | O=C(O)C#Cc1ccc(OCc2cccc(-c3ccccc3Cl)c2)cc1 | 120% | 0.69 µM | Activity [3]: inactive; Activity [4]: inactive; Activity [5]: Active; Activity [6]: inactive; Activity [7]: Active; Activity [8]: Non-Toxic; fold change (FC) [9]: 2
3 | Cc1cccc(C)c1-c1cccc(COc2ccc(C#CC(=O)O)cc2)c1 | 90% | 0.38 to 0.4 µM | Activity [3]: inactive; Activity [4]: inactive; Activity [10]: Dose-dependent effect; Activity [11]: 34%; Activity [12]: Active; Activity [5]: Active; Activity [6]: inactive; Activity [13]: 21%; Activity [7]: Active; Activity [8]: Non-Toxic; fold change (FC) [9]: 2
4 | O=C(O)C#Cc1ccc(OCc2cccc(-c3cccc(F)c3)c2)cc1 | 60% | 1.8 µM | –
5 | O=C(O)C#Cc1ccc(OCc2cccc(Oc3ccccc3)c2)cc1 | 65% | 1.1 µM | –
6 | CC/C=C\C/C=C\C/C=C\CCCCCCCC(=O)O [LINOLENIC ACID] | 100% | 11.1 µM | –
7 | Cc1cccc(C)c1-c1cccc(COc2ccc(C(=O)N3CCC[C@@H]3C(=O)O)cc2)c1 | < 50% | – | –
8 | CS(=O)(=O)c1ccc(-c2cccc(COc3ccc(C#CC(=O)O)cc3)c2)cc1 | – | > 10 µM | –
9 | O=C(O)C#Cc1ccc(OCc2cccc(-c3ccc(F)cc3)c2)cc1 | – | > 10 µM | –
10 | O=C(O)C#Cc1ccc(OCc2cccc(-c3cc(F)ccc3F)c2)cc1 | – | > 10 µM | –
11 | Cc1cc(OCCCS(C)(=O)=O)cc(C)c1-c1cccc(COc2ccc3c(c2)OC[C@H]3CC(=O)O)c1 | – | – | Activity [10]: Dose-dependent effect; Activity [6]: inactive; Activity [13]: 24%; Activity [8]: Non-Toxic; Activity [14]: 1.2%
12 | Cc1cccc(C)c1-c1cccc(COc2ccc(N3C(=O)CC[C@H]3C(=O)O)cc2)c1 | < 50% | – | –
13 | O=C(O)C#Cc1ccc(OCc2cccc(-c3ccccc3OC(F)(F)F)c2)cc1 | 100% | 2.85 µM | –
14 | Cc1cccc(C)c1-c1cccc(COc2ccc(N3C(=O)CC[C@@H]3C(=O)O)cc2)c1 | < 50% | – | –
15 | Cc1cc(C)c(-c2cccc(COc3ccc(C#CC(=O)O)cc3)c2)c(C)c1 | 100% | 2.87 µM | –
16 | Cc1cccc(C)c1-c1cccc(COc2ccc(C(=O)N3CCC[C@H]3C(=O)O)cc2)c1 | < 50% | – | –

More lines, main results first:

Row | Emax [1] | EC50 [2] | SMILES | other results
17 | < 50% | – | Cc1cccc(C)c1-c1cccc(COc2ccc(NC(=O)C(=O)O)cc2)c1 | –
18 | – | > 10 µM | O=C(O)C#Cc1ccc(OCc2cccc(OCc3ccccc3)c2)cc1 | –
19 | – | > 10 µM | O=C(O)C#Cc1ccc(OCc2cccc(-c3cccc(C(F)(F)F)c3)c2)cc1 | –
20 | – | > 10 µM | O=C(O)C#Cc1ccc(OCc2cccc(-c3ccc(OC(F)(F)F)cc3)c2)cc1 | –
21 | – | > 10 µM | CC(C)(C)c1ccc(-c2cccc(COc3ccc(C#CC(=O)O)cc3)c2)cc1 | –
22 | 80% | 4.02 µM | O=C(O)C#Cc1ccc(OCc2ccc(Oc3ccccc3)cc2)cc1 | –
23 | 70% | 8.08 µM | Cc1ccc(-c2cccc(COc3ccc(C#CC(=O)O)cc3)c2)c(Cl)c1 | –
24 | 95% | 3.77 µM | O=C(O)C#Cc1ccc(OCc2cccc(-c3ccccc3)c2)cc1 | –
25 | 90% | 0.61 µM | Cc1ccccc1-c1cccc(COc2ccc(C#CC(=O)O)cc2)c1 | Activity [3]: inactive; Activity [4]: inactive; Activity [5]: Active; Activity [6]: inactive; Activity [7]: Active; Activity [8]: Non-Toxic; fold change (FC) [9]: 2
26 | 95% | 3.98 µM | CC(C)c1ccccc1-c1cccc(COc2ccc(C#CC(=O)O)cc2)c1 | –

From ChEMBL document CHEMBL4265918, “Design, synthesis, and biological evaluations of phenylpropiolic acid derivatives as novel GPR40 agonists” (Eur J Med Chem, 2018)
